Tests used:
Settings in all cases: stereoisomer not certain
OR4M2 (Homo sapiens) = OR4M2 (Homo sapiens) (UniProt Q8NGB6)
Method in brief: (§1)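 Whether a receptor–molecule pair is responsive (active) rests on the original authors' judgment that its measured signal was statistically different from baseline. Pairs without that judgment are non-responsive (inactive). Sources used varied assay methods, commonly transient luciferase assays in mammalian cell lines.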

OR4M2B (Homo sapiens) = OR4M2B (Homo sapiens) (UniProt A0A0X1KG70)
Method in brief: as §1

OR4N2 (Homo sapiens) = OR4N2 (Homo sapiens) (UniProt Q8NGD1)
Method in brief: as §1

OR4N4 (Homo sapiens) = OR4N4 (Homo sapiens) (UniProt Q8N0Y3)
Method in brief: as §1

OR4N4C (Homo sapiens) = OR4N4C (Homo sapiens) (UniProt A0A096LPK9)
Method in brief: as §1

OR4N5 (Homo sapiens) = OR4N5 (Homo sapiens) (UniProt Q8IXE1)
Method in brief: as §1

OR4P4 (Homo sapiens) = OR4P4 (Homo sapiens) (UniProt Q8NGL7)
Method in brief: as §1

OR4Q2 (Homo sapiens) = OR4Q2 (Homo sapiens) (UniProt P0C623)
Method in brief: as §1

OR4Q3 (Homo sapiens) = target: T1, OR4Q3 (Homo sapiens) (UniProt Q8NH05)
T1 sequence (whole entry): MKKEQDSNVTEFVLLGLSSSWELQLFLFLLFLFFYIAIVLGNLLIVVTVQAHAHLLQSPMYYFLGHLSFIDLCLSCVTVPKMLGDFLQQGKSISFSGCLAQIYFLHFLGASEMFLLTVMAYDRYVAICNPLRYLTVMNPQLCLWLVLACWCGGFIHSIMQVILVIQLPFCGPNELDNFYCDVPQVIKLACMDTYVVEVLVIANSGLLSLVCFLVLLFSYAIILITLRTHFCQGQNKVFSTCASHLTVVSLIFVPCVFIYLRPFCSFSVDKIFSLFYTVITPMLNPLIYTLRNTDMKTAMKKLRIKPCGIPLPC
Method in brief: as §1

OR4S1 (Homo sapiens) = OR4S1 (Homo sapiens) (UniProt Q8NGB4)
Method in brief: as §1

OR4S2 (Homo sapiens) = OR4S2 (Homo sapiens) (UniProt Q8NH73)
Method in brief: as §1

OR4X1 (Homo sapiens) = OR4X1 (Homo sapiens) (UniProt Q8NH49)
Method in brief: as §1

OR4X2 (Homo sapiens) = OR4X2 (Homo sapiens) (UniProt Q8NGF9)
Method in brief: as §1

OR51A2 (Homo sapiens) = OR51A2 (Homo sapiens) (UniProt Q8NGJ7)
Method in brief: as §1

OR4Q3 = test system: OR4Q3
Method in brief: as §1

OR4M1 H277N V279L L284H = test system: OR4M1 H277N V279L L284H
Method in brief: as §1

OR4N2 A57V I76T = test system: OR4N2 A57V I76T
Method in brief: as §1

OR4N2 R260C F279L R290H = test system: OR4N2 R260C F279L R290H
Method in brief: as §1

OR4N2 = test system: OR4N2
Method in brief: as §1

OR4Q3 T135A = test system: OR4Q3 T135A
Method in brief: as §1
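Further: active if original authors judged signal statistically different from baseline.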

OR4N4 (Homo sapiens), sequence (Q8N0Y3 whole entry): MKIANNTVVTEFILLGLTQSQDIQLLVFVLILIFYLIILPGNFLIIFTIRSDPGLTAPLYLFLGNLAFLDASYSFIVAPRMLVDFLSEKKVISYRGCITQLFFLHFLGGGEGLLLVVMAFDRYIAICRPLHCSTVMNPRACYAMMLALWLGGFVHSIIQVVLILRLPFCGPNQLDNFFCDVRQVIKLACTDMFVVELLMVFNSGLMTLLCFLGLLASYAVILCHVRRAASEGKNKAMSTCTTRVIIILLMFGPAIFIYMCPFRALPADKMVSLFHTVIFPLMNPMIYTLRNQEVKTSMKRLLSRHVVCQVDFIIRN
OR4S2 (Homo sapiens), sequence (Q8NH73 whole entry): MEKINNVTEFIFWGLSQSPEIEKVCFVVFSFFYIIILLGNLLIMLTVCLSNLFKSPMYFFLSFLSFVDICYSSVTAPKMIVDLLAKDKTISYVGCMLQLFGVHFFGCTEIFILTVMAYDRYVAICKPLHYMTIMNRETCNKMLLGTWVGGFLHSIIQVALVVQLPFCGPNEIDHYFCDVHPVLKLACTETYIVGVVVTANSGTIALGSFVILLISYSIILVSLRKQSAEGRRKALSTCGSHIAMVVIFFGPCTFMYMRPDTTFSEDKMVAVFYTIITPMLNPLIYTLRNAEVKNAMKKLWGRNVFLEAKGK
OR4S1 (Homo sapiens), sequence (Q8NGB4 whole entry): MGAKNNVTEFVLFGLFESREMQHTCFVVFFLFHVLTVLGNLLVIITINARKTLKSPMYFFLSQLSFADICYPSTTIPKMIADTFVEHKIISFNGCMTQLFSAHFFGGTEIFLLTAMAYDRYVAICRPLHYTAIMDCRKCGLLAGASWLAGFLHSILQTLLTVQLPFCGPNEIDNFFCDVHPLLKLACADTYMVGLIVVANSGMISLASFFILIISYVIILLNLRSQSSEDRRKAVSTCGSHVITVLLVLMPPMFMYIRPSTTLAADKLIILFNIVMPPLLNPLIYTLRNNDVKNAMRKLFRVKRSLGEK
OR4X2 (Homo sapiens), sequence (Q8NGF9 whole entry): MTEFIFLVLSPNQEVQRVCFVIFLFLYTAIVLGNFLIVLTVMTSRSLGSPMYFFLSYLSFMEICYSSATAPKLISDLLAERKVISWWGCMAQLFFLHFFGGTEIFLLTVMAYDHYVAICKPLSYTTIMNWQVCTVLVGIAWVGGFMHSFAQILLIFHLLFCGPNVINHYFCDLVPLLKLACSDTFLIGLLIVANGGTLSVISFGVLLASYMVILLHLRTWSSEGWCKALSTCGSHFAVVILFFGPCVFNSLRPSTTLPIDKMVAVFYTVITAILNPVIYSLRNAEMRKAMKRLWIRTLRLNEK
OR4M2 (Homo sapiens), sequence (Q8NGB6 whole entry): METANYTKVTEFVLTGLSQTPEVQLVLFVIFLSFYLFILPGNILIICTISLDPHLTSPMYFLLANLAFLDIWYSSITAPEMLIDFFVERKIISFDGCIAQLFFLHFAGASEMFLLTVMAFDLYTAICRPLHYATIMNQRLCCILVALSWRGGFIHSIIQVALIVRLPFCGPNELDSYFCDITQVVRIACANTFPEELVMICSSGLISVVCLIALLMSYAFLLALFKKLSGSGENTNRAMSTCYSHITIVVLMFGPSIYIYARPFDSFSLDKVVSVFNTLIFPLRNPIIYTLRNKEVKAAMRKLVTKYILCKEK
OR4P4 (Homo sapiens), sequence (Q8NGL7 whole entry): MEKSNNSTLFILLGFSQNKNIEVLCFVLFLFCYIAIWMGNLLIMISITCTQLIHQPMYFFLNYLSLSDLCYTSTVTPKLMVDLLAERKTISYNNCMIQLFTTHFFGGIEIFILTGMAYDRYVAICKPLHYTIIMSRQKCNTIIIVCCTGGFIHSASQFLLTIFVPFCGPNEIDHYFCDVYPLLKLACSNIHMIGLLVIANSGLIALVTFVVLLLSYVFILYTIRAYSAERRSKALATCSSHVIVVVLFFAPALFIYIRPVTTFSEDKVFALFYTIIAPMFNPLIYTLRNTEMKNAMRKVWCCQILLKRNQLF
OR4N5 (Homo sapiens), sequence (Q8IXE1 whole entry): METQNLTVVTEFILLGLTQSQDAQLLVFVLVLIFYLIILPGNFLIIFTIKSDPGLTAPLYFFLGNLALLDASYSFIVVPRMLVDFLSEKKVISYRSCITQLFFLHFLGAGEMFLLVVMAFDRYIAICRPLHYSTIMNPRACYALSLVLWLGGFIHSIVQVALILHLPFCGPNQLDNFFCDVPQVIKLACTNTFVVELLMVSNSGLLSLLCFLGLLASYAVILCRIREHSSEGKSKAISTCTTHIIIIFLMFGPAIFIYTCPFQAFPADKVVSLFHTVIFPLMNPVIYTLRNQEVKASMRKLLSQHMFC
OR4X1 (Homo sapiens), sequence (Q8NH49 whole entry): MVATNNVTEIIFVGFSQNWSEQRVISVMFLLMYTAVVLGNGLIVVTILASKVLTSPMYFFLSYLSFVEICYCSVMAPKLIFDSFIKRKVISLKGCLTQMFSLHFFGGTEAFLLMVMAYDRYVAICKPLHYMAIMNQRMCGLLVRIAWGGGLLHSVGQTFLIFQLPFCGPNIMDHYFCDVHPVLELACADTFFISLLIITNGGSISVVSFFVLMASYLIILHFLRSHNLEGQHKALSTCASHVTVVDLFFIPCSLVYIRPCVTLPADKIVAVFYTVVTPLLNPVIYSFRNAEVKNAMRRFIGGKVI
OR51A2 (Homo sapiens), sequence (Q8NGJ7 whole entry): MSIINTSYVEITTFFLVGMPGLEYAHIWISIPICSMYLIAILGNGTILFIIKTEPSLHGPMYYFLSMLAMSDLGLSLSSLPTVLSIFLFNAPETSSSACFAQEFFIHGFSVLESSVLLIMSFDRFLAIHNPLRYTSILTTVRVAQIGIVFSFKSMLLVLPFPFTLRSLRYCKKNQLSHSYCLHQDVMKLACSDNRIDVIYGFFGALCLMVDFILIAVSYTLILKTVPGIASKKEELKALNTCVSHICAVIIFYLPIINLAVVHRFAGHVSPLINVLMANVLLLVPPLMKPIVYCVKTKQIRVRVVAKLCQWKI
OR4N2 (Homo sapiens), sequence (Q8NGD1 whole entry): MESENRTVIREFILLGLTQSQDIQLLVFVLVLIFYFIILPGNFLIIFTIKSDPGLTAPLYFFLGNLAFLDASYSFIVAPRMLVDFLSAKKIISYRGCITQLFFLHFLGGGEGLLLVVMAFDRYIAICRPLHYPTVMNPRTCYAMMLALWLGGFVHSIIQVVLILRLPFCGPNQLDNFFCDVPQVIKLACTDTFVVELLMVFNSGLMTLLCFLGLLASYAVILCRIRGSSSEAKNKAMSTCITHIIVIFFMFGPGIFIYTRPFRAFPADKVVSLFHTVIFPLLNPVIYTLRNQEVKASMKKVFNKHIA
OR4M2B (Homo sapiens), sequence (A0A0X1KG70 whole entry): as the sequence (Q8NGB6 whole entry) above, with G96E, F225L, M239V, R284H counted along it
OR4Q2 (Homo sapiens), sequence (P0C623 as listed by the source): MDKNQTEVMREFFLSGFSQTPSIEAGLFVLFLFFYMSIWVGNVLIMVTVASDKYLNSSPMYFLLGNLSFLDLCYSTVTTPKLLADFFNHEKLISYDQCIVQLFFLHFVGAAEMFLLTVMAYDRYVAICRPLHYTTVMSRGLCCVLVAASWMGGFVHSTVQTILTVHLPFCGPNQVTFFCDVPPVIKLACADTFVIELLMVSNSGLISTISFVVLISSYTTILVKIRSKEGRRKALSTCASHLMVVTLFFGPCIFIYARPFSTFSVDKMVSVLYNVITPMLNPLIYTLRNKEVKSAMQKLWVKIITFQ
OR4Q3, sequence (as listed by the source): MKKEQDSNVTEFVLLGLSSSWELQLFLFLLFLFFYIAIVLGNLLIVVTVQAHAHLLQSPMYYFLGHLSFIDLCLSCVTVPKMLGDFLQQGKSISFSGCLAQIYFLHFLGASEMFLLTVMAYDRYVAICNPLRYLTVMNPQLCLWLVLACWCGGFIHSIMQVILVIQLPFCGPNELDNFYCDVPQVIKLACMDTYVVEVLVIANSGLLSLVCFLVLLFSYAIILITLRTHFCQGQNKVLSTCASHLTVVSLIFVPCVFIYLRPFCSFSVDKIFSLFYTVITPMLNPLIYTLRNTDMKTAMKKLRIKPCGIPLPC
OR4N4C (Homo sapiens), sequence (A0A096LPK9 whole entry): as the sequence (Q8N0Y3 whole entry) above, with M259I counted along it
OR4N2, sequence (as listed by the source): as the sequence (Q8NGD1 whole entry) above, with I76T counted along it
OR4Q3 T135A, sequence (as listed by the source, stated change not applied): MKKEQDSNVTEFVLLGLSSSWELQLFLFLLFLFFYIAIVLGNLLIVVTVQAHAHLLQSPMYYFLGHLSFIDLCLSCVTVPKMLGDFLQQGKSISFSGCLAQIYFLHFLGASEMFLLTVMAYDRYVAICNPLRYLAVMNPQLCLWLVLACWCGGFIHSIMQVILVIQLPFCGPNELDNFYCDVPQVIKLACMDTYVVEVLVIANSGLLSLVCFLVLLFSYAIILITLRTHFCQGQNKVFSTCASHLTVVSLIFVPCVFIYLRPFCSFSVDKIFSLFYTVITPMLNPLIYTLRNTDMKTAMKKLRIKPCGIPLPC

Compound	odorant receptor agonist call (OR4M2 (Homo sapiens))	odorant receptor agonist call (OR4M2B (Homo sapiens))	odorant receptor agonist call (OR4N2 (Homo sapiens))	odorant receptor agonist call (OR4N4 (Homo sapiens))	odorant receptor agonist call (OR4N4C (Homo sapiens))	odorant receptor agonist call (OR4N5 (Homo sapiens))	odorant receptor agonist call (OR4P4 (Homo sapiens))	odorant receptor agonist call (OR4Q2 (Homo sapiens))	odorant receptor agonist call (OR4Q3 (Homo sapiens))	odorant receptor agonist call (OR4S1 (Homo sapiens))	odorant receptor agonist call (OR4S2 (Homo sapiens))	odorant receptor agonist call (OR4X1 (Homo sapiens))	odorant receptor agonist call (OR4X2 (Homo sapiens))	odorant receptor agonist call (OR51A2 (Homo sapiens))	odorant receptor agonist call (OR4Q3)	odorant receptor agonist call (OR4M1 H277N V279L L284H)	odorant receptor agonist call (OR4N2 A57V I76T)	odorant receptor agonist call (OR4N2 R260C F279L R290H)	odorant receptor agonist call (OR4N2)	odorant receptor agonist call (OR4Q3 T135A)
Cc1c([N+](=O)[O-])c(C)c([N+](=O)[O-])c(C(C)(C)C)c1[N+](=O)[O-]	inactive	inactive	inactive	inactive	inactive	inactive	inactive	inactive	inactive	inactive	inactive	inactive	inactive	inactive						
CCCCOC(=O)c1ccccc1N									active						inactive					
C=CCOC(=O)Cc1ccccc1	inactive		inactive	inactive		inactive	inactive		inactive	inactive	inactive	inactive	inactive	inactive		inactive	inactive	inactive	inactive	inactive
